Results taken from ChEMBL document CHEMBL1132286, “Design, synthesis, and dopamine receptor modulating activity of spiro bicyclic peptidomimetics of L-prolyl-L-leucyl-glycinamide” (J Med Chem, 1999).
Values joined by “and” are separate entries in the source; they are usually repeats but may differ in a detail not shown here. Identical values can stand only once. Peptide text beside a SMILES is read from it.

Experiments:
D(2) dopamine receptor [1] = biological target: T1, D(2) dopamine receptor (Homo sapiens, UniProt P14416); assay: Inhibitor constant of compound for high affinity component of [3H]spiroperidol/N-propylnorapomorphine binding to Dopamine receptor D2 in absence of Gpp(NH)p
How it was run: (§1)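 D2 receptor binding: [3H]spiroperidol displaced by the agonist N-propylnorapomorphine, run without or with Gpp(NH)p (100 μM). The assay was done either with 100 nM test-compound pretreatment or untreated as its control. High- and low-affinity dissociation constants (KH, KL) and receptor fractions (RH, RL, RH/RL) are reported. Values are mean ± SEM of 3–4 separate experiments, each done in duplicate or triplicate.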

D(2) dopamine receptor [2] = biological target: T1, D(2) dopamine receptor; assay: Inhibitor constant of compound for high affinity component of [3H]spiroperidol/N-propylnorapomorphine binding to Dopamine receptor D2 in presence of Gpp(NH)p (pretreatment with 100 nM of compound); how it was run: as §1
D(2) dopamine receptor [3] = biological target: T1, D(2) dopamine receptor; assay: Percent of Dopamine receptor D2 in high affinity state for the compound in presence of Gpp(NH)p; how it was run: as §1
D(2) dopamine receptor [4] = biological target: T1, D(2) dopamine receptor; assay: Ratio of the high affinity state over low affinity state of dopamine D2 receptor in the absence of Gpp(NH)p. (pretreatment with 100 nM of compound).; how it was run: as §1
D(2) dopamine receptor [5] = biological target: T1, D(2) dopamine receptor; assay: Ratio of the high affinity state over low affinity state of dopamine D2 receptor in the absence of Gpp(NH)p.; how it was run: as §1
D(2) dopamine receptor [6] = biological target: T1, D(2) dopamine receptor; assay: Inhibitor constant of compound for low affinity component of [3H]spiroperidol/N-propylnorapomorphine binding to Dopamine receptor D2 in absence of Gpp(NH)p; how it was run: as §1
D(2) dopamine receptor [7] = biological target: T1, D(2) dopamine receptor; assay: Percent of Dopamine receptor D2 in high affinity state for the compound in absence of Gpp(NH)p (pretreatment with 100 nM of compound).; how it was run: as §1
D(2) dopamine receptor [8] = biological target: T1, D(2) dopamine receptor; assay: Percent of Dopamine receptor D2 in low affinity state for the compound in presence of Gpp(NH)p (pretreatment with 100 nM of compound).; how it was run: as §1
D(2) dopamine receptor [9] = biological target: T1, D(2) dopamine receptor; assay: Inhibitor constant of compound for high affinity component of [3H]spiroperidol/N-propylnorapomorphine binding to Dopamine receptor D2 in presence of Gpp(NH)p; how it was run: as §1
D(2) dopamine receptor [10] = biological target: T1, D(2) dopamine receptor; assay: Ratio of the high affinity state over low affinity state of dopamine D2 receptor in the presence of Gpp(NH)p. (pretreatment with 100 nM of compound).; how it was run: as §1
D(2) dopamine receptor [11] = biological target: T1, D(2) dopamine receptor; assay: Inhibitor constant of compound for high affinity component of [3H]spiroperidol/N-propylnorapomorphine binding to Dopamine receptor D2 in absence of Gpp(NH)p (pretreatment with 100 nM of compound); how it was run: as §1
D(2) dopamine receptor [12] = biological target: T1, D(2) dopamine receptor; assay: Inhibitor constant of compound for low affinity component of [3H]spiroperidol/N-propylnorapomorphine binding to Dopamine receptor D2 in presence of Gpp(NH)p; how it was run: as §1
D(2) dopamine receptor [13] = biological target: T1, D(2) dopamine receptor; assay: Percent of Dopamine receptor D2 in high affinity state for the compound in absence of Gpp(NH)p; how it was run: as §1
D(2) dopamine receptor [14] = biological target: T1, D(2) dopamine receptor; assay: Ratio of the high affinity state over low affinity state of dopamine D2 receptor in the presence of Gpp(NH)p.; how it was run: as §1
D(2) dopamine receptor [15] = biological target: T1, D(2) dopamine receptor; assay: Percent of Dopamine receptor D2 in low affinity state for the compound in absence of Gpp(NH)p (pretreatment with 100 nM of compound).; how it was run: as §1
D(2) dopamine receptor [16] = biological target: T1, D(2) dopamine receptor; assay: Inhibitor constant of compound for low affinity component of [3H]spiroperidol/N-propylnorapomorphine binding to Dopamine receptor D2 in absence of Gpp(NH)p (pretreatment with 100 nM of compound); how it was run: as §1
D(2) dopamine receptor [17] = biological target: T1, D(2) dopamine receptor; assay: Percent of Dopamine receptor D2 in low affinity state for the compound in presence of Gpp(NH)p; how it was run: as §1
D(2) dopamine receptor [18] = biological target: T1, D(2) dopamine receptor; assay: Percent of Dopamine receptor D2 in high affinity state for the compound in presence of Gpp(NH)p (pretreatment with 100 nM of compound).; how it was run: as §1
D(2) dopamine receptor [19] = biological target: T1, D(2) dopamine receptor; assay: Percent of Dopamine receptor D2 in low affinity state for the compound in absence of Gpp(NH)p; how it was run: as §1
Rattus norvegicus [20] = assay: Percent increase in apomorphine induced rotational behavior in the 6-hydroxydopamine lesioned rat model of hemiparkinsonism by 0.01 mg/Kg of compound given intraperitoneally; assay type: functional
How it was run: (§2)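 Rats with a unilateral 6-hydroxydopamine lesion of the substantia nigra received the test compound ip (0.00001–1 mg/kg) together with apomorphine (0.25 mg/kg, ip), n = 4. Contralateral rotations were counted over 10 min and expressed as percent change from the control rotational response, mean ± SEM.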

Rattus norvegicus [21] = assay: Percent increase in apomorphine induced rotational behavior in the 6-hydroxydopamine lesioned rat model of hemiparkinsonism by 0.001 mg/Kg of compound given intraperitoneally; assay type: functional; how it was run: as §2

T1 sequence (P14416 whole entry): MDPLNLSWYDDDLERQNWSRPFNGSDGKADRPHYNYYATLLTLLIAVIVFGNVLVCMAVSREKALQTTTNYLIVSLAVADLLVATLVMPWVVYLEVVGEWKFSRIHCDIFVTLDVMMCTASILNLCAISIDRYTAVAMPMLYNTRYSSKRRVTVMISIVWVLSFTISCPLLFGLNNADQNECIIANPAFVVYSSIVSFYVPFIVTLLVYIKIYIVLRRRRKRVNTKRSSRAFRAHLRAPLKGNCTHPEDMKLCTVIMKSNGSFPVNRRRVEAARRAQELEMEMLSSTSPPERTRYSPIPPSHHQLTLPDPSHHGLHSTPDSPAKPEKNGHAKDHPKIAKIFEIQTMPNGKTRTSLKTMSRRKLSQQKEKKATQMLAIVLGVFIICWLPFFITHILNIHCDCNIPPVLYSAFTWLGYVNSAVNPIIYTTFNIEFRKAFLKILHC

Ki (D(2) dopamine receptor [1]) [nM] | Ki (D(2) dopamine receptor [2]) [nM] | RH (D(2) dopamine receptor [3]) [%] | RH/RL (D(2) dopamine receptor [4]) | RH/RL (D(2) dopamine receptor [5]) | Ki (D(2) dopamine receptor [6]) [nM] | RH (D(2) dopamine receptor [7]) [%] | RL (D(2) dopamine receptor [8]) [%] | Ki (D(2) dopamine receptor [9]) [nM] | RH/RL (D(2) dopamine receptor [10]) | Ki (D(2) dopamine receptor [11]) [nM] | Ki (D(2) dopamine receptor [12]) | RH (D(2) dopamine receptor [13]) [%] | RH/RL (D(2) dopamine receptor [14]) | RL (D(2) dopamine receptor [15]) [%] | Ki (D(2) dopamine receptor [16]) [nM] | RL (D(2) dopamine receptor [17]) [%] | RH (D(2) dopamine receptor [18]) [%] | RL (D(2) dopamine receptor [19]) [%] | Compound | other results
0.09 | 0.06 | 19 | 1.48 | 0.96 | 73.2 | 61 | 72 | 0.13 | 0.44 | 0.04 | 60 nM and 78 nM | 49 | 0.23 | 41 | 60.1 | 82 | 32 | 51 | CC(C)C[C@H](NC(=O)[C@@H]1CCCN1)C(=O)NCC(N)=O (H-Pro-Leu-Gly-NH2) | –
0.071 | 0.064 | 15 | 1.77 | 1.08 | 196 | 64 | 47 | 0.122 | 1.12 | 0.031 | 246 nM and 202 nM | 52 | 0.17 | 36 | 168 | 85 | 53 | 48 | NC(=O)C1CCS[C@@H]2C[C@]3(CCCN3C(=O)[C@@H]3CCCN3)C(=O)N12 (some centres undefined) | Activity (Rattus norvegicus [20]): 95%
0.067 | 0.09 | 17 | 2.12 | 1.13 | 190 | 68 | 45 | 0.196 | 1.22 | 0.05 | 260 nM and 211 nM | 53 | 0.2 | 32 | 188 | 83 | 55 | 47 | NC(=O)[C@H]1CS[C@@H]2CC[C@]3(CCCN3C(=O)[C@@H]3CCCN3)C(=O)N12 | Activity (Rattus norvegicus [21]): 88%
